FXIa inh 1536: inhibitors of human coagulation factor XIa; purified FXIa, Boc-Glu-Ala-Arg-AMC fluorogenic substrate; inhibition, % at 5 µM; 220,000 tested, 0.14% active; AID 798; P03951;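 active = inhibition of at least 40%; inactive = inhibition below 40%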;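 note: fluorescence of freed AMC excited at 355 nm; 0% = enzyme without compound and 100% = no enzyme blank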
FXIIa inh: inhibitors of human coagulation factor XIIa | inhibition, % at 5 µM | purified FXIIa, Boc-QGR-AMC fluorogenic substrate, 2 h | P00748 | 220,000 tested, 0.3% active | AID 800; in the data active = inhibition above about 40%;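 note: 0% = enzyme with no compound and 100% = blank without enzyme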
thrombin 1536: inhibitors of human thrombin. P00734. alpha-thrombin, Boc-VPR-AMC fluorogenic substrate cleavage. inhibition, % at 5 µM. 220,000 tested, 0.26% active;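 active = inhibition at or above 40%; inactive = inhibition below 40%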;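 note: 0% = enzyme with no compound and 100% = wells without enzyme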
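System – human alpha-thrombin · Medium – pH 7.5 Tris (50 mM) with NaCl 150 mM, Tween 20 0.05% · Compound – single-point dosing at 5 µM, 0.2% DMSO · Incubation – enzyme reaction carried out at room temperature · Technique – fluorescence of released AMC, ex 355 nm, em 460 nm · Read-out basis – % inhibition of thrombin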
KLK5 inh: kallikrein 5 (human) inhibition; Q9Y337; recombinant hK5, fluorogenic AMC substrate cleavage; inhibition, % at 5 µM; 210,000 tested, 0.59% active; AID 873;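 active = inhibition of 40% or more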;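 note: 0% = enzyme controls without compound and 100% = no-enzyme blanks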
Target sequence (Q9Y337 67-293 limits assumed): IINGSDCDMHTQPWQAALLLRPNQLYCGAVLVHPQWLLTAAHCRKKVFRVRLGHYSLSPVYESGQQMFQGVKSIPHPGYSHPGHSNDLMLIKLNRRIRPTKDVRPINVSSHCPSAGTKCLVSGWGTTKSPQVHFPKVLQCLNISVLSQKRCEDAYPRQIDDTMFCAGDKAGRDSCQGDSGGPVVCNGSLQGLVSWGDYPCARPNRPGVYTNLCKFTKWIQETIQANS
EP2 mod: EP2 receptor (human) modulation; P43116; EP2-expressing cells, cAMP HTRF FRET, PGE2 co-stimulation; induction, % at 25 µM; 260,000 tested, 0.83% active; AID 940;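 active = compounds whose cAMP rise, as percent of the full-agonist control response, exceeds 60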;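 note: rat C6 glioma line stably carrying human EP2 under a CMV promoter; the protocol text gives 20 µM as final concentration; 100% = response of wells given 1 µM PGE2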
Target sequence (P43116 whole entry, looked up): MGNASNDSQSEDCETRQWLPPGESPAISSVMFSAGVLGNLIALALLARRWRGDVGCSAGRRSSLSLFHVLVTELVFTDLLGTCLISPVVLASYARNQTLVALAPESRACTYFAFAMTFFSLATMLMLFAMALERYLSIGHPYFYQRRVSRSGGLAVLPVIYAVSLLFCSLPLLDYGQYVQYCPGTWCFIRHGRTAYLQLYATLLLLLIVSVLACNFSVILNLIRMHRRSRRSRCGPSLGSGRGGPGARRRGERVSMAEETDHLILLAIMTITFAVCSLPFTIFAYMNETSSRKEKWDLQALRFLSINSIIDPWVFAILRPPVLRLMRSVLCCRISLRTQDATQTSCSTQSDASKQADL
PGE2 EP2 inh: blocks the human prostaglandin E2 receptor EP2; C6 glioma cells expressing human EP2, cAMP TR-FRET; cells stimulated with saturating PGE2; P43116; inhibition, % at 25 µM; AID 1422; 260,000 tested, 0.52% active;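 active = percent inhibition above 40 after rounding to a whole number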;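 note: rat C6 glioma host cells with rolipram phosphodiesterase inhibitor present; the protocol text gives 20 µM as final concentration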
An asterisk follows results filed as active; . = no result given; ! = repeats disagree. An excerpt weighted towards active compounds, which were near 2.1% of everything screened.

SMILES	FXIa inh 1536	FXIIa inh	thrombin 1536	KLK5 inh	EP2 mod	PGE2 EP2 inh
Nc1nnc(-c2cccc([N+](=O)[O-])c2)o1	-18	2	-9	51*	5	5
Cc1[nH]nc2c1C(c1ccc3c(c1Cl)OCO3)C(C#N)=C(N)O2 (stereo not given)	.	.	.	.	-115	30
C[C@H](CCC(=O)O)[C@H]1CC[C@@]2(C)[C@@H]3C(=O)C[C@H]4C(C)(C)[C@@H](O)CC[C@]4(C)[C@H]3C(=O)C[C@]12C	.	.	.	.	31	46*
CC(C)(C)NC(=O)Cn1nc(C(c2ccccc2)c2ccccc2)oc1=O	.	.	.	.	-23	9
CCCCCCCCNC(C)C(O)c1ccc(SC(C)C)cc1 (stereo not given)	0	11	.	-16	-23	115*!
O=c1c2ccccc2sc2ccc(NCCCN3CCOCC3)cc12	.	.	.	.	.	26
CCCOc1ccccc1C1NC(=O)NC(C)=C1C(=O)OCCOC (stereo not given)	0	9	-1	4	17	10
COc1ccc2cc(CN(Cc3ccccc3)Cc3nnnn3C3CCCCC3)c(=O)[nH]c2c1	.	.	.	.	75*	6
N#Cc1c2n(c3c(=O)n(Cc4ccc(Cl)cc4)cnc13)CCCCC2	-3	18	7	-6	16	17
Cc1cc(NCCNS(=O)(=O)c2ccc3c(c2)oc(=O)n3C)c2ccccc2n1	.	.	.	.	-14	8
COc1ccc(Cl)cc1C(=O)Nc1nc2ccc(NC(C)=O)cc2s1	.	.	.	.	-4	6
COc1ccc(-c2[nH]ncc2C2N=C(N)Nc3nc4ccccc4n32)cc1 (stereo not given)	47*	31	9	18	2	2
C/C(=N\Nc1nc(N2CCCCC2)nc(N2CCOCC2)n1)c1ccccc1O	-2	5	-6	2	64*	10
CN(C)C(=O)CSC1c2ccccc2C(=O)N1c1ccccc1 (stereo not given)	3	11	7	78*	2	10
C=CCN=C1S/C(=C/c2cccc([N+](=O)[O-])c2)C(=O)N1CC=C	4	14	1	3	64*	9
O=C1CNCCCN2CCN(CCCNCC(=O)Nc3ccc(cc3)S(=O)(=O)c3ccc(cc3)NC(=O)CNCCCN3CCN(CCCNCC(=O)Nc4ccc(cc4)S(=O)(=O)c4ccc(cc4)N1)CC3)CC2	.	.	.	.	7	42*
CCOC(=O)CN(C)C(=O)CCc1nnc(-c2ccsc2)o1	-2	9	-4	4	5	10
CC(CCC(=O)O)[C@H]1CCC2C3CC[C@@H]4C[C@H](O)CC[C@]4(C)C3CC[C@@]21C (stereo not given in full)	.	.	.	.	22	14
C=CCN(CC=C)Cc1c(O)ccc2c1oc(=O)c1ccccc12	.	.	.	.	.	41*
Cc1ccnc(N=Cc2c(O)ccc3oc4c(c23)CCCC4)c1	-4	11	-1	-4	62*	13
CCNC(=S)N(Cc1ccc(F)cc1)Cc1cc2cc(OCC)ccc2[nH]c1=O	.	.	.	.	-31	7
Cc1cccc2cc(CN(Cc3ccc4c(c3)OCO4)Cc3nnnn3C3CCCCC3)c(=O)[nH]c12	.	.	.	.	68*	14
Cn1c(=O)c2c(nc(Oc3ccc4c(c3)OCO4)n2Cc2ccc(Br)cc2)n(C)c1=O	0	6	-6	1	76*	3
Cc1ccc(C(=O)CSc2nc(C)cc(C)c2C(N)=O)cc1	14	22	104*	49*	22	5
O=C(CSc1ncnc2sc3c(c12)CCCC3)N1CCCCCC1	.	.	.	.	-9	12
SMILES	FXIa inh 1536	FXIIa inh	thrombin 1536	KLK5 inh	EP2 mod	PGE2 EP2 inh
CCOc1cc(NC(=S)NCc2ccco2)c(OCC)cc1NC(=O)c1cccs1	.	.	.	.	35	5
CC(NC(=O)c1ncoc1-c1ccc2ccccc2c1)c1ccccn1 (stereo not given)	.	.	.	.	-118	4
CCC(=O)N1c2ccc(-c3csc(NC(=O)c4ccccc4Cl)n3)cc2CC1C (stereo not given)	.	.	.	.	27	94*
CN(C)Cc1ccc(C(C)(C)C)cc1-c1cc(C(C)(C)C)ccc1CN(C)C	.	.	.	.	9	51*
CC(=O)O/N=C1\C(=O)N(Cc2ccc(C)cc2)c2ccccc21	0	10	12	-6	63*	2
CC1=C(C)/C(=N\OS(=O)(=O)c2ccccc2)C=CC1=O	1	13	2	0	-80	89*
c1ccc(C2CCC(N3CCN(Cc4ccccn4)CC3)CC2)cc1 (stereo not given)	.	.	.	.	-5	10
Cc1ccccc1C(=O)N1CCN(c2ccc(NC(=O)c3ccc([N+](=O)[O-])o3)cc2)CC1	.	.	.	.	-154	130*
O=C(CSc1nnc(-c2ccccc2)c(-c2ccccc2)n1)Nc1ncc(Cl)cc1Cl	1	3	-2	-4	28	4
Cn1c(NC(=O)c2cccnc2)nc2ccccc21	-8	1	0	-19	17	52*
O=S1(=O)CCN(c2ccccc2CC(c2c[nH]c3ccccc23)c2c[nH]c3ccccc23)CC1	.	.	.	.	7	52*
CCN(CC)c1nc2cc(C)ccc2cc1/C=C(\C#N)C(N)=O	-5	-1	-10	-5	63*	6
C=C(C)Cn1c(=O)c(NC(=O)c2ccccc2)c2n(c1=S)CCC2	16	20	25	41*	32	32
Cn1c(Cn2nnc3ccccc32)nnc1SCC(=O)N(C1CCCCC1)C1CCCCC1	.	.	.	.	32	10
CCCn1c(=O)[nH]c(=O)c2c1nc(-c1ccc(OC(F)F)c(OC)c1)n2CCOC	-4	1	-5	-8	9	10
CCCOc1ccccc1C1NC(=O)NC(C)=C1C(=O)OCc1ccccc1 (stereo not given)	13	2	-4	-5	64*	12
CCC(C)C(=O)Nc1nnc(C2CCCC2)s1 (stereo not given)	.	.	.	.	-10	15
COc1cc(C)c2c(c1C=O)Oc1c(c(C)c(O)c3c1C(O)OC3=O)OC2=O (stereo not given)	6	14	0	3	28	7
c1ccc2sc(SCSc3nc4ccccc4s3)nc2c1	-5	4	-3	-2	-11	6
Cc1ccc2[nH]c(=O)c(CN(Cc3ccccc3Cl)Cc3nnnn3C3CCCC3)cc2c1	.	.	.	.	74*	5
CCc1cc2cc(C)cc(C)c2nc1SCC(=O)NCc1ccc2c(c1)OCO2	.	.	.	.	70*	14
COc1ccccc1CN(CC(=O)NCc1ccco1)C(=O)CNS(=O)(=O)c1ccc(C)cc1	8	21	56*	-5	-5	10
COc1ccc(CCNC(=O)CSc2nnc(-c3ccc(F)cc3)o2)cc1OC	16	21	22	130*	-24	5
O=C(O)/C(=C\c1ccccc1)c1ccccc1	-9	-3	-9	-4	11	2
COCCNc1cc(C)nc2cc(-c3ccc(C)cc3)nn12	2	8	-7	10	62*	9

Source: PubChem (several laboratories)
